{"source": "ChEMBL document CHEMBL3763097", "about": "“Synthesis and biological evaluation of 5,10-dihydro-11H-dibenzo[b,e][1,4]diazepin-11-one structural derivatives as anti-cancer and apoptosis inducing agents” (Eur J Med Chem, 2016)", "key": {"A549 [1]": {"system": "A549", "experiment": "Cell cycle arrest in human A549 cells assessed as accumulation at G2/M phase after 24 to 48 hrs by propidium iodide staining based flow cytometry", "type": "functional", "how_it_was_run": "(§1)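 Cells were seeded at 1×10^6 per well and treated 24 h later with 0.5, 1 or 2 µM compound; DMSO-treated cells served as control. Methods give harvest at 48 h (floating plus trypsinised cells); the figure legend says 24 h. Cells were fixed in 70% ethanol for 30 min at 4 °C and stained with PI, Triton X-100 and RNase A for 15 min in the dark. 10000 events were counted by flow cytometry.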"}, "MDA-MB-231 [2]": {"system": "MDA-MB-231", "experiment": "Cell cycle arrest in human MDA-MB-231 cells assessed as accumulation at G2/M phase at 1 uM after 24 to 48 hrs by propidium iodide staining based flow cytometry (reference value: 20.2%)", "type": "functional", "how_it_was_run": "as §1"}, "A549 [3]": {"system": "A549", "experiment": "Cell cycle arrest in human A549 cells assessed as accumulation at S phase at 2 uM after 24 to 48 hrs by propidium iodide staining based flow cytometry (reference value: 18.3%)", "type": "functional", "how_it_was_run": "as §1"}, "MDA-MB-231 [4]": {"system": "MDA-MB-231", "experiment": "Induction of apoptosis in human MDA-MB-231 cells assessed as viable cells at 0.5 uM after 24 hrs by Annexin V-FITC/PI dual staining based flow cytometry (reference value: 91%)", "type": "functional", "conditions": "MDA-MB-231, 24 h, read-out: Activity"}, "MDA-MB-231 [5]": {"system": "MDA-MB-231", "experiment": "Induction of apoptosis in human MDA-MB-231 cells after 24 hrs by Annexin V-FITC/PI dual staining based flow cytometry", "type": "functional, cell-based"}, "A549 [6]": {"system": "A549", "experiment": "Induction of apoptosis in human A549 cells after 24 hrs by Annexin V-FITC/PI dual staining based flow cytometry", "type": "functional, cell-based"}, "MDA-MB-231 [7]": {"system": "MDA-MB-231", "experiment": "Disruption of mitochondrial membrane potential in human MDA-MB-231 cells after 48 hrs by Rhodamine-123 staining based spectrofluorometry", "type": "functional, cell-based", "how_it_was_run": "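Cells were seeded at 5×10^5 cells/mL overnight and treated with 0.5, 1 and 2 µM compound; the methods say 24 h and the results text says 48 h. Trypsinised cells were washed and stained with rhodamine-123 (2 µM in PBS) for 30 min at room temperature in the dark, washed and read by spectrofluorometer. Data are mean ± SD of three independent experiments.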"}, "A549 [8]": {"system": "A549", "experiment": "Induction of apoptosis in human A549 cells assessed as necrotic cells at 2 uM after 24 hrs by Annexin V-FITC/PI dual staining based flow cytometry (reference value: 5.2%)", "type": "functional"}, "A549 [9]": {"system": "A549", "experiment": "Induction of apoptosis in human A549 cells assessed as condensation of nuclei at 0.5 to 2 uM after 48 hrs by Hoechst […] staining based fluorescence microscopy", "type": "functional, cell-based", "how_it_was_run": "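Cells at 25×10^4 per well were allowed to adhere 24 h, then treated with 0.5, 1 and 2 µM compound for 48 h at 37 °C. After a PBS wash they were stained with Hoechst […] (5 µg/mL) for 30 min at room temperature and washed twice. Nuclear morphology was viewed by fluorescence microscopy (ex 350/em 460 nm).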"}, "MDA-MB-231 [10]": {"system": "MDA-MB-231", "experiment": "Cell cycle arrest in human MDA-MB-231 cells assessed as accumulation at G0/G1 phase at 0.5 uM after 24 to 48 hrs by propidium iodide staining based flow cytometry (reference value: 74.4%)", "type": "functional", "how_it_was_run": "as §1"}, "MDA-MB-231 [11]": {"system": "MDA-MB-231", "experiment": "Antimigratory activity in human MDA-MB-231 cells at 0.5 to 2 uM measured after 24 to 48 hrs by wound healing assay", "type": "functional, cell-based", "how_it_was_run": "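Wound-healing assay. Cells were seeded at 5×10^5 per well and grown 24 h to a confluent monolayer, then scratched once across the middle with a sterile pipette tip and washed twice with PBS. Compound was added at 0.5, 1 and 2 µM. Wound closure was photographed by phase-contrast microscopy at 0, 24 and 48 h in three or more random fields.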"}, "A549 [12]": {"system": "A549", "experiment": "Cell cycle arrest in human A549 cells assessed as accumulation at G2/M phase at 0.5 uM after 24 to 48 hrs by propidium iodide staining based flow cytometry (reference value: 22.3 to 31%)", "type": "functional", "how_it_was_run": "as §1"}}, "note": "The source made the active and inactive calls. The calls are words filed in the database; no cut-off is given here.", "data": [{"smiles": "O=C1c2ccccc2Nc2ccccc2N1Cc1cn(Cc2ccccc2)nn1", "values": [{"measurement": "Activity", "setting": "A549 [1]", "value": "Dose-dependent effect"}, {"measurement": "Activity", "setting": "MDA-MB-231 [2]", "value": 33.6, "unit": "%"}, {"measurement": "Activity", "setting": "A549 [3]", "value": 13.8, "unit": "%"}, {"measurement": "viability at 0.5 µM", "setting": "MDA-MB-231 [4]", "value": 70, "unit": "%"}, {"measurement": "Activity", "setting": "MDA-MB-231 [5]", "value": "Dose-dependent effect"}, {"measurement": "Activity", "setting": "A549 [6]", "value": "Dose-dependent effect"}, {"measurement": "Activity", "setting": "MDA-MB-231 [7]", "value": "Dose-dependent effect"}, {"measurement": "Activity", "setting": "A549 [8]", "value": 3.8, "unit": "%"}, {"measurement": "Activity", "setting": "A549 [9]", "value": "Active"}, {"measurement": "Activity", "setting": "MDA-MB-231 [10]", "value": 73.6, "unit": "%"}, {"measurement": "inhibition", "setting": "MDA-MB-231 [11]", "value": "Dose-dependent effect"}, {"measurement": "Activity", "setting": "A549 [12]", "value": 36.6, "unit": "%"}]}]}
